Active and inactive are the calls of the source. No cut-off for these calls is given here.
Experiments:
[1] = Inhibition of quorum sensing regulated bioluminescence in wild type Vibrio harveyi BB120 after 5 hrs by luminescence assay
Summary of the method: (§1)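 Twofold compound dilutions in LM broth; OD600-adjusted (0.4) AB-grown overnight culture diluted 1:100 in Luria-Marine broth, 200 µl per well. Incubated 5 h at 30 °C with aeration; luminescence imaged by CCD camera. IC50 = concentration inhibiting luminescence by 50%, fitted from gradients in 2–3 independent experiments (2–3 repeats each); top concentration 1000 µM.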

Vibrio harveyi [2] = assay: Antimicrobial activity against wild type Vibrio harveyi BB120; type: functional
Summary of the method: (§2)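 Overnight AB-medium culture, OD600 adjusted to 0.4, diluted 1:100 into Luria-Marine broth and added to twofold compound dilutions in LM broth, 200 µl per well. Incubated 5 h at 30 °C with aeration under breathable seal; growth read as OD600. GIC50 = concentration reducing OD600 by 50%, from gradients in 2–3 independent experiments, 2–3 repeats each; highest concentration tested 1000 µM.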

Salmonella typhimurium [3] = assay: Antimicrobial activity against Salmonella Typhimurium ATCC 14028 assessed as inhibition of biofilm formation after 48 hrs using crystal violet staining by microtiter plate assay; type: functional, organism-based, Salmonella enterica subsp. enterica serovar Typhimurium; settings: Salmonella enterica, ATCC 14028, 48 h
Summary of the method: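 Peg-lid biofilm assay: overnight LB culture diluted 1:100 into TSB 1/20, ca. 1×10⁶ cells added to twofold compound dilutions, 200 µl total per well. Static incubation 48 h at 16 °C; lid moved to fresh medium with compound after 24 h. IC50 from concentration gradients, 2–3 independent experiments, 2–3 repeats each.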

L1210 = assay: Cytotoxicity against mouse L1210 cells assessed as inhibition of cell proliferation after 2 days by coulter counter assay; type: cell-based; settings: L1210, 48 h
Summary of the method: (§3)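 Cells suspended at 300,000–500,000 cells/mL; 100 µL added to equal volume of compound dilution in 96-well plates. Incubated at 37 °C for 2 days (L1210, FM3A), 3 days (CEM) or 4 days (HeLa, OST). Cell number counted by Coulter counter; IC50 = concentration inhibiting proliferation by 50%.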

Vibrio harveyi [4] = assay: Inhibition of quorum sensing regulated bioluminescence in Vibrio harveyi JAF553 luxU H58A linked to Kan mutant quorum sensing after 5 hrs by luminescence assay
Summary of the method: (§4)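 Twofold serial dilutions in Luria-Marine broth; overnight culture (grown in AB medium) adjusted to OD600 0.4, diluted 1:100 and added 1:1 to wells (200 µl total). Incubated 5 h at 30 °C with aeration under breathable seal. Luminescence read by CCD camera, OD600 also measured. Luminescence expressed as percentage of untreated control of the same strain.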

Salmonella typhimurium [5] = assay: Antimicrobial activity against Salmonella Typhimurium ATCC 14028 assessed as effect on planktonic growth at 100 uM after 36 hrs by microtiter plate assay; type: functional, organism-based; settings: Salmonella enterica subsp. enterica serovar Typhimurium
Summary of the method: (§5)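 Overnight LB culture diluted 1:200 in TSB 1/20; 300 µl per well; compound serial dilutions made in EtOH, 3 µl added per well in triplicate; solvent-only controls in three- or fourfold. Incubated at 16 °C for at least 36 h with continuous shaking in Bioscreen reader; OD600 read every 15 min; growth curves compared with untreated controls.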

Salmonella typhimurium [6] = assay: Antimicrobial activity against Salmonella Typhimurium ATCC 14028 assessed as effect on planktonic growth at 250 uM after 36 hrs by microtiter plate assay; type: functional, organism-based; settings: Salmonella enterica subsp. enterica serovar Typhimurium; summary of the method: as §5
HeLa = assay: Cytotoxicity against human HeLa cells assessed as inhibition of cell proliferation after 4 days by coulter counter assay; type: cell-based; settings: 96 h; summary of the method: as §3
OST = assay: Cytotoxicity against human thymidine kinase deficient OST cells assessed as inhibition of cell proliferation after 4 days by coulter counter assay; type: cell-based; settings: 96 h; summary of the method: as §3
Vibrio harveyi [7] = assay: Inhibition of quorum sensing regulated bioluminescence in Vibrio harveyi BNL258 harboring hfq::Tn5lacZ mutant quorum sensing after 5 hrs by luminescence assay; summary of the method: as §4
CCRF-CEM = assay: Cytotoxicity against human CEM cells assessed as inhibition of cell proliferation after 3 days by coulter counter assay; type: cell-based; settings: 72 h; summary of the method: as §3
FM3A = assay: Cytotoxicity against mouse FM3A cells assessed as inhibition of cell proliferation after 2 days by coulter counter assay; type: cell-based; settings: 48 h; summary of the method: as §3
Vibrio harveyi [8] = assay: Inhibition of quorum sensing regulated bioluminescence in Vibrio harveyi JAF483 luxO D47A linked to Kan mutant quorum sensing after 5 hrs by luminescence assay; summary of the method: as §4
Salmonella typhimurium [9] = assay: Antimicrobial activity against Salmonella Typhimurium ATCC 14028 assessed as effect on planktonic growth at 10 uM after 36 hrs by microtiter plate assay; type: functional, organism-based; settings: Salmonella enterica subsp. enterica serovar Typhimurium; summary of the method: as §5
Salmonella typhimurium [10] = assay: Antimicrobial activity against Salmonella Typhimurium ATCC 14028 assessed as effect on planktonic growth at 1 uM after 36 hrs by microtiter plate assay; type: functional, organism-based; settings: Salmonella enterica subsp. enterica serovar Typhimurium; summary of the method: as §5
Vibrio harveyi [11] = assay: Antimicrobial activity against wild type Vibrio harveyi BB120 at 1000 uM; type: functional, organism-based; summary of the method: as §2
[12] = Inhibition of quorum sensing regulated bioluminescence in wild type Vibrio harveyi BB120 at 1000 uM after 5 hrs by luminescence assay; summary of the method: as §1

Row | SMILES | IC50 [1] [µM] | GI50 (Vibrio harveyi [2]) [µM] | IC50 (Salmonella typhimurium [3]) [µM] | Activity (Salmonella typhimurium [5]) | Activity (Salmonella typhimurium [6]) | Activity (Salmonella typhimurium [9]) | Activity (Salmonella typhimurium [10]) | further results
1 | CCCCC1=CC(=C(Br)Br)OC1=O | 18.9 | 141 | 148 |  |  |  |  | 
2 | CCCCCCC1=C(Br)C(=O)OC1=O [BROMOHEXYLMALEIC ANHYDRIDE] | 10.6 | 208 | 65.9 | inactive | inactive |  |  | IC50 (L1210): 208 µM; Activity (Vibrio harveyi [4]): Active; IC50 (HeLa): 156 µM; IC50 (OST): 43 µM; Activity (Vibrio harveyi [7]): Active; IC50 (CCRF-CEM): 90 µM; IC50 (FM3A): 243 µM; Activity (Vibrio harveyi [8]): Active
3 | CC(Br)C1=C(Br)/C(=C/Br)OC1=O (stereo unspecified) | 6.34 | 16.1 | 4.5 | Active | Active | inactive | inactive | 
4 | CCCCCCC1=C(Br)/C(=C/Br)OC1=O | 11.9 | 34 | 10.7 | inactive | Active | inactive |  | 
5 | CCCC(Br)C1=CC(=C(Br)Br)OC1=O (stereo unspecified) | 0.2 | 1.07 | 1.31 | Active | Active | inactive | inactive | 
6 | CCCCCCC1=CC(=O)OC1=O | 97.8 | 640 | > 1000 |  |  |  |  | 
7 | CC(=O)OC(C)C1=CC(=C(Br)Br)OC1=O (stereo unspecified) |  |  | 162 | inactive | inactive | inactive | inactive | 
8 | CCC1=CC(=C(Br)Br)OC1=O | 105 | 325 | 200 | inactive | inactive | inactive |  | 
9 | CCCCC1=C(Br)/C(=C/Br)OC1=O | 1.36 | 65.3 | 23.1 | inactive | Active | inactive |  | 
10 | CCCCCCC1=CC(=C(Br)Br)OC1=O | 84 | 197 | 160 |  |  |  |  | 
11 | CCCCCCC1=C/C(=C/Br)OC1=O |  |  | > 1000 |  |  |  |  | 
12 | CC(Br)C1=CC(=C(Br)Br)OC1=O (stereo unspecified) | 0.774 | 3.07 | 1.17 | Active | Active | Active | inactive | 
13 | CCCC(Br)C1=C(Br)/C(=C/Br)OC1=O (stereo unspecified) | 1.18 | 4.04 | 5.71 | Active | Active | inactive | inactive | 
14 | O=C1C=CC(=C(Br)Br)O1 | 2.88 | 25.5 |  |  |  |  |  | 
15 | O=C1C=C/C(=C/Br)O1 | 4.07 | 15.7 |  |  |  |  |  | 
16 | CCCC(OC(C)=O)C1=C(Br)/C(=C/Br)OC1=O (stereo unspecified) | 50.1 | 147 | 132 | inactive | inactive | inactive | inactive | 
17 | C=C1OC(=O)C(CCCCCC)=C1Br | 1.36 | 36.3 | 19.4 | Active | Active | inactive |  | IC50 (L1210): 8.5 µM; Activity (Vibrio harveyi [4]): Active; IC50 (HeLa): 48 µM; IC50 (OST): 2 µM; Activity (Vibrio harveyi [7]): Active; IC50 (CCRF-CEM): 7.5 µM; IC50 (FM3A): 16 µM; Activity (Vibrio harveyi [8]): Active
18 | CC(=O)OC(C)C1=C(Br)C(=C(Br)Br)OC1=O (stereo unspecified) | 6.31 | 25.4 | 7.29 | inactive | Active | inactive | inactive | 
19 | CCC1=C(Br)C(=C(Br)Br)OC1=O | 1.15 | 2.26 | 57.5 | inactive |  | inactive |  | 
20 | CCCCCCCCCCCCC1=C(Br)/C(=C/Br)OC1=O |  |  |  |  |  |  |  | GI50 (Vibrio harveyi [11]): inactive; IC50 [12]: Not Active
21 | CC(Br)C1=C(Br)C(=C(Br)Br)OC1=O (stereo unspecified) | 2.76 | 9.74 | 4.09 | inactive | inactive | inactive | inactive | 
22 | CCCCCCCCCCC1=C(Br)/C(=C/Br)OC1=O | 26.6 | > 300 |  |  |  |  |  | 
23 | O=C1C=C(Br)/C(=C/Br)O1 | 2.71 | 3.16 |  |  |  |  |  | 
24 | CCCCCC(Br)C1=C(Br)/C(=C/Br)OC1=O (stereo unspecified) | 5.21 | 7.27 | 3.23 | inactive | inactive | inactive | inactive | 
25 | CCCCC1=C(Br)C(=C(Br)Br)OC1=O | 14.4 | 20.5 |  |  |  |  |  | 
26 | CCCCCCCCC1=C(Br)/C(=C/Br)OC1=O | 3.41 | 267 |  |  |  |  |  | 
27 | CCC1=C(Br)/C(=C/Br)OC1=O | 9.27 | 10.8 | 17.9 | inactive | Active | inactive |  | IC50 (L1210): 284 µM; IC50 (HeLa): 39 µM; IC50 (OST): 6.3 µM; IC50 (CCRF-CEM): 208 µM; IC50 (FM3A): > 500 µM
